Test results taken from ChEMBL document CHEMBL4118152, “Discovery of Potent and Selective Periphery-Restricted Quinazoline Inhibitors of the Cyclic Nucleotide Phosphodiesterase PDE1” (J Med Chem, 2018).

Columns and labels:
[1] = target: Histamine H3 receptor (Homo sapiens) (UniProt Q9Y5N1); assay: Inhibition of human histamine H3 receptor at 10 uM relative to control
[2] = Drug uptake in Wistar Hannover rat cerebrospinal fluid at 1 mg/kg, sc measured at 0.5 hrs post dose by LC-MS/MS analysis; assay type: ADME, organism-based; details: read-out: Drug uptake
Outline: (§1)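 Rats were dosed subcutaneously at 1 mg/kg. CSF, plasma and brain were sampled at 0.5, 1, 2 and 4 h post dose and analysed for drug concentration. Values are means at each time point.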

[3] = target: Voltage-dependent N-type calcium channel subunit alpha-1B (Rattus norvegicus) (UniProt Q02294); assay: Displacement of [125I]omega -conotoxin GVIA from rat brain N-type Calcium channel at 10 uM after 30 mins by scintillation counting analysis relative to control
[4] = species: Mus musculus; assay: Inhibition of mouse brain rolipram binding site assessed as [3H]rolipram uptake at 10 uM after 60 mins by scintillation counting analysis relative to control
[5] = target: 5-hydroxytryptamine receptor 3A (Homo sapiens) (UniProt P46098); assay: Inhibition of human 5-HT3 receptor at 10 uM relative to control
[6] = target: Vasopressin V2 receptor (Homo sapiens) (UniProt P30518); assay: Inhibition of human Vasopressin 2 receptor at 10 uM relative to control
[7] = target: 5-hydroxytryptamine receptor 4 (Homo sapiens) (UniProt Q13639); assay: Inhibition of human 5-HT4E receptor at 10 uM relative to control
[8] = target: 5-hydroxytryptamine receptor 2C (Homo sapiens) (UniProt P28335); assay: Inhibition of human 5-HT2C receptor at 10 uM relative to control
[9] = target: Kappa-type opioid receptor (Homo sapiens) (UniProt P41145); assay: Inhibition of human kappa opioid receptor at 10 uM relative to control
[10] = Ratio of drug uptake in cerebrospinal fluid to fraction unbound in plasma in Wistar Hannover rat at 1 mg/kg, sc measured at 1 hr post dose by LC-MS/MS analysis; assay type: ADME, organism-based, CSF/Plasma; details: in vivo
[11] = target: Rod cGMP-specific 3',5'-cyclic phosphodiesterase subunit alpha (Bos taurus, UniProt P11541); assay: Inhibition of bovine retina PDE6A using 3',5'-[3H]cGMP as substrate after 30 mins by scintillation proximity assay
Outline: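 Enzymes were human except PDE6A, which was bovine. Each was assayed with cAMP or cGMP substrate, as appropriate to the enzyme, at concentrations below 1/3 of Km. IC50 values are mean ± SEM from n = 3 or more.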

[12] = target: Beta-3 adrenergic receptor (Homo sapiens) (UniProt P13945); assay: Inhibition of human beta 3 adrenergic receptor at 10 uM relative to control
[13] = target: CYP2C19 (Homo sapiens, UniProt P33261); assay: Inhibition of human CYP2C19 at 10 uM relative to control; assay type: ADME
[14] = Fraction unbound in Wistar Hannover rat brain at 1 mg/kg, sc measured at 1 hr post dose by LC-MS/MS analysis; assay type: ADME, organism-based; details: in vivo
[15] = target: Histamine H2 receptor (Homo sapiens) (UniProt P25021); assay: Inhibition of human histamine H2 receptor at 10 uM relative to control
[16] = target: Substance-K receptor (Homo sapiens) (UniProt P21452); assay: Inhibition of NK2 receptor (unknown origin) at 10 uM relative to control
[17] = species: Homo sapiens; assay: Inhibition of human calcium modulated kinase 2 at 10 uM relative to control
[18] = target: Melanocortin receptor 3 (Homo sapiens) (UniProt P41968); assay: Inhibition of human Melanocortin 3 receptor at 10 uM relative to control
[19] = target: D(3) dopamine receptor (Homo sapiens) (UniProt P35462); assay: Inhibition of human dopamine D3 receptor at 10 uM relative to control
[20] = target: Mu-type opioid receptor (Homo sapiens) (UniProt P35372); assay: Inhibition of human mu opioid receptor at 10 uM relative to control
[21] = target: Adenosine A2 receptor (Homo sapiens) (UniProt P29275+P29274); assay: Inhibition of human adenosine A2 receptor at 10 uM relative to control; assay type: protein assay
[22] = species: Homo sapiens; assay: Selectivity ratio of IC50 for full length recombinant human PDE10A1 to IC50 for full length recombinant human PDE1A
Outline: (§2)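 IC50s were measured against recombinant PDEs, all human except PDE6A (bovine). Each enzyme was given its appropriate cAMP or cGMP substrate at below 1/3 of its Km. IC50s are the mean of n = 3 or more. The selectivity ratio is the IC50 for the other PDE divided by the IC50 for PDE1B1 or PDE1A.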

[23] = target: Endothelin-1 receptor (Homo sapiens) (UniProt P25101); assay: Inhibition of endothelin A receptor (unknown origin) at 10 uM relative to control
[24] = species: Homo sapiens; assay: Selectivity ratio of IC50 for full length recombinant human PDE11A4 to IC50 for full length recombinant human PDE1B1; outline: as §2
[25] = Ratio of drug uptake in cerebrospinal fluid to fraction unbound in plasma in Wistar Hannover rat at 1 mg/kg, sc measured at 2 hrs post dose by LC-MS/MS analysis; assay type: ADME, organism-based, CSF/Plasma; details: in vivo
[26] = species: Homo sapiens; assay: Selectivity ratio of IC50 for full length recombinant human PDE7B to IC50 for full length recombinant human PDE1B1; outline: as §2
[27] = target: Adenosine receptor A1 (Homo sapiens) (UniProt P30542); assay: Inhibition of human adenosine A1 receptor at 10 uM relative to control
[28] = Drug uptake in Wistar Hannover rat cerebrospinal fluid at 1 mg/kg, sc measured at 2 hrs post dose by LC-MS/MS analysis; assay type: ADME, organism-based; details: read-out: Drug uptake; outline: as §1
[29] = species: Homo sapiens; assay: Displacement of [125I]alpha -bungarotoxin from human nAChR (Muscle-Type) at 10 uM after 120 mins by scintillation counting analysis relative to control
[30] = species: Rattus norvegicus; assay: Inhibition of rat brain AMPA receptor assessed as [3H]AMPA uptake at 10 uM after 60 mins by scintillation counting analysis relative to control
[31] = target: MAO-A (Homo sapiens, UniProt P21397); assay: Inhibition of human MAO-A at 10 uM relative to control
[32] = species: Homo sapiens; assay: Selectivity ratio of IC50 for full length recombinant human PDE4D3 to IC50 for full length recombinant human PDE1A; outline: as §2
[33] = target: CYP2D6 (Homo sapiens, UniProt P10635); assay: Inhibition of CYP2D6 (unknown origin) at 10 uM relative to control; assay type: ADME
[34] = target: 5-hydroxytryptamine receptor 7 (Homo sapiens) (UniProt P34969); assay: Inhibition of human 5-HT7 receptor at 10 uM relative to control
[35] = target: D(1A) dopamine receptor (Homo sapiens) (UniProt P21728); assay: Inhibition of human dopamine D1 receptor at 10 uM relative to control
[36] = target: Androgen receptor (Homo sapiens) (UniProt P10275); assay: Inhibition of human Androgen receptor at 10 uM relative to control
[37] = target: Angiotensin-converting enzyme (Homo sapiens) (UniProt P12821); assay: Inhibition of recombinant human Acetylcholinesterase using acetylthiocholine as substrate at 10 uM after 30 mins by spectrophotometric method relative to control
Sequence of Angiotensin-converting enzyme (Homo sapiens) (P12821 whole entry): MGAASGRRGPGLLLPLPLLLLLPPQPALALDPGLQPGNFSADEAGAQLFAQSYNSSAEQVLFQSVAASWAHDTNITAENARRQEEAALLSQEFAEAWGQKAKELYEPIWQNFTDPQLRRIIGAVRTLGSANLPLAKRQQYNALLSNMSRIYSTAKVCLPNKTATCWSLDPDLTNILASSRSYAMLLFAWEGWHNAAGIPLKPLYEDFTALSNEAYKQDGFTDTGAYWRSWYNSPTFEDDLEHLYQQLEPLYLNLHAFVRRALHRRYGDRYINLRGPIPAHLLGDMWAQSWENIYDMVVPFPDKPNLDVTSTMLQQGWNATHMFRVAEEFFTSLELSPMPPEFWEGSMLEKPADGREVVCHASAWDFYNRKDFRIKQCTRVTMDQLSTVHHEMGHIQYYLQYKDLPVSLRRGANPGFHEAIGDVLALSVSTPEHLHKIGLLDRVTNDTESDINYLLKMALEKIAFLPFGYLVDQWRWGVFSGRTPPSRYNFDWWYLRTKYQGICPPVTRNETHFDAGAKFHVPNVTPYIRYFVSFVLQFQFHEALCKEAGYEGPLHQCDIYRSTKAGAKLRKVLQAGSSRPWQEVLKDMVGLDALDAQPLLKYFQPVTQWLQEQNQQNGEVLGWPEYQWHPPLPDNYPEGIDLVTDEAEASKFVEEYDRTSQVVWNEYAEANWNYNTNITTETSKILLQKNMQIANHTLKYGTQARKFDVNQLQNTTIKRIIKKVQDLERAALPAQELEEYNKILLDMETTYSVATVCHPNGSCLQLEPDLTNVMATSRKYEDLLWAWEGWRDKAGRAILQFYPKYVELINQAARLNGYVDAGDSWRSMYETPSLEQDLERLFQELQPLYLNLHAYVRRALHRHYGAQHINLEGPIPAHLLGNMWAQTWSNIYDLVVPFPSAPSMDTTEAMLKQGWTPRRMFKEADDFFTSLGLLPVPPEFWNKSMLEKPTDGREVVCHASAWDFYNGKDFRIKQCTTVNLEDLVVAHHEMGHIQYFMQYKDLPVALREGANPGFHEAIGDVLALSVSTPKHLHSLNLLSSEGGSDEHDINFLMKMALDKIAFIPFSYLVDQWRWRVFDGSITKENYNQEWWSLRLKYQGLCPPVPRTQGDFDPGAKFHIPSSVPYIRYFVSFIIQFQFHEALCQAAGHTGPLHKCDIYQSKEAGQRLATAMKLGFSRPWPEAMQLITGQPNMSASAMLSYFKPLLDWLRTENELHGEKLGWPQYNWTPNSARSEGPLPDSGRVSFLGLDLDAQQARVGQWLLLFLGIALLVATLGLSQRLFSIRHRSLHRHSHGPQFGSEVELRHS

Sequence of 5-hydroxytryptamine receptor 3A (Homo sapiens) (P46098 whole entry): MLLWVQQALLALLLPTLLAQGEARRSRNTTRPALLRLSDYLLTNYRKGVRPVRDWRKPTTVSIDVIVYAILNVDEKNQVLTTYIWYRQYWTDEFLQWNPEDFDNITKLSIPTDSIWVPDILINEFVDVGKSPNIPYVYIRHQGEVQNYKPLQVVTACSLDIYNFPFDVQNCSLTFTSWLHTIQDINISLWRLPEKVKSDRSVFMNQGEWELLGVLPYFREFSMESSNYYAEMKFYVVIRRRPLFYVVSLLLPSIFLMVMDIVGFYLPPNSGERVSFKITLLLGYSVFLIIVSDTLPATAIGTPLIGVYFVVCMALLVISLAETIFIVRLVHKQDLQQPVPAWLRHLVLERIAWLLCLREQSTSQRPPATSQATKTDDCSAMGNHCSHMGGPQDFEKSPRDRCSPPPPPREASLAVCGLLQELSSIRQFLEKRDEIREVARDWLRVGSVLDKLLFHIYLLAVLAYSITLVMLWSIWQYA
Sequence of 5-hydroxytryptamine receptor 7 (Homo sapiens) (P34969 whole entry): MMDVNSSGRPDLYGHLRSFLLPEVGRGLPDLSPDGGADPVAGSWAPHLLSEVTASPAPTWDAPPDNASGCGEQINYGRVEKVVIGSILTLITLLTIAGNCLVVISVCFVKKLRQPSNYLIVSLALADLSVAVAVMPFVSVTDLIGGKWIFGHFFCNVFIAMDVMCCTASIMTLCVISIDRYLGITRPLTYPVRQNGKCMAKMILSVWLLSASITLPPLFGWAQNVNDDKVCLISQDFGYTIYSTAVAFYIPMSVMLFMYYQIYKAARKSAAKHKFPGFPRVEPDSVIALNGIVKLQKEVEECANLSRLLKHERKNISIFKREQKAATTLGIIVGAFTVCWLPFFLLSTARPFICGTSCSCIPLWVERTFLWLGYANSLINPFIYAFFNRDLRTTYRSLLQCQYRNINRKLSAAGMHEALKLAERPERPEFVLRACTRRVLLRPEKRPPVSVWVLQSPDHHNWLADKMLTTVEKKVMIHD
Sequence of Histamine H2 receptor (Homo sapiens) (P25021 whole entry): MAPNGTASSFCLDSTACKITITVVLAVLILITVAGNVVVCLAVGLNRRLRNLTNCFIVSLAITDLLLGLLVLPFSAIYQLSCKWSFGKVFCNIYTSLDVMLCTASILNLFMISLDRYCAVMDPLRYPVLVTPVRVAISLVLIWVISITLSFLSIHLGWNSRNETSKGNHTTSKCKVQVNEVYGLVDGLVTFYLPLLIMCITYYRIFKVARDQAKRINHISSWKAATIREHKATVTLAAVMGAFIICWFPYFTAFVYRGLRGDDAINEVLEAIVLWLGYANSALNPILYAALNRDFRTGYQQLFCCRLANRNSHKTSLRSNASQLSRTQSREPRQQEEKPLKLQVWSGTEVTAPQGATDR
Sequence of Beta-3 adrenergic receptor (Homo sapiens) (P13945 whole entry, looked up): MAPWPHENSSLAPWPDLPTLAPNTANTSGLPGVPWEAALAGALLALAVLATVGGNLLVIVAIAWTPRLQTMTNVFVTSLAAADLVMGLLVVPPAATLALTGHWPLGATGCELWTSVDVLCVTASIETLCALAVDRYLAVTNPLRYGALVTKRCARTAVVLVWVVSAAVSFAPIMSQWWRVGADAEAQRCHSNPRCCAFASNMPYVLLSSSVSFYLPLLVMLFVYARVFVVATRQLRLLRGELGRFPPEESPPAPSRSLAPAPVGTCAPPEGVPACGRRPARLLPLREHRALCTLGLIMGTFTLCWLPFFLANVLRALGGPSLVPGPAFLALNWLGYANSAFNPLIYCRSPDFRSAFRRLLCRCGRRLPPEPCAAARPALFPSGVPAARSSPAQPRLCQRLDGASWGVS
Sequence of Mu-type opioid receptor (Homo sapiens) (P35372 whole entry): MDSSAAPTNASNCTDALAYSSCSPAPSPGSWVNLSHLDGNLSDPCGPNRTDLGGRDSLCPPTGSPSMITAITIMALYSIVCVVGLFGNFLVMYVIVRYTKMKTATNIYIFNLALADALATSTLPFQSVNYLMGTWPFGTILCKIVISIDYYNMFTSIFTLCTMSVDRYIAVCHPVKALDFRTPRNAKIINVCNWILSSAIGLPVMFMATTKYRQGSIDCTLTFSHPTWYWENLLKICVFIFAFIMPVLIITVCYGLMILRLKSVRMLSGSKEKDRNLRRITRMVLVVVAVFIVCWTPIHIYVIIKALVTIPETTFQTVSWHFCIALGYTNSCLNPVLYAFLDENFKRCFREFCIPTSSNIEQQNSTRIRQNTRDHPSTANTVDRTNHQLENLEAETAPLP
Sequence of MAO-A (P21397 whole entry): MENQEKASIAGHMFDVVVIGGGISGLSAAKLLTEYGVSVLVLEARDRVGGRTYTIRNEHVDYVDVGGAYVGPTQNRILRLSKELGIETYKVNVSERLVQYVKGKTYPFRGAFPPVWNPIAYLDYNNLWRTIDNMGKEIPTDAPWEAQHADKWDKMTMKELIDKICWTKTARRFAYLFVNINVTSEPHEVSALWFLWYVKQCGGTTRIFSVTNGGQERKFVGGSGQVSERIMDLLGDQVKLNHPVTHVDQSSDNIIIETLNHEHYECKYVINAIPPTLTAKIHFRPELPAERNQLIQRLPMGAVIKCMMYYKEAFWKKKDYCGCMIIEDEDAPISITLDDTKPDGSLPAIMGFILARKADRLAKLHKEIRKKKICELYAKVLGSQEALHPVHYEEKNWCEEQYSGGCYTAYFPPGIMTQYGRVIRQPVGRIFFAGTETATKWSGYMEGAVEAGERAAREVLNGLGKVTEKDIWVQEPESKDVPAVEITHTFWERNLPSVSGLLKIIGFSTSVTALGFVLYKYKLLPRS
Sequence of CYP2D6 (P10635 whole entry): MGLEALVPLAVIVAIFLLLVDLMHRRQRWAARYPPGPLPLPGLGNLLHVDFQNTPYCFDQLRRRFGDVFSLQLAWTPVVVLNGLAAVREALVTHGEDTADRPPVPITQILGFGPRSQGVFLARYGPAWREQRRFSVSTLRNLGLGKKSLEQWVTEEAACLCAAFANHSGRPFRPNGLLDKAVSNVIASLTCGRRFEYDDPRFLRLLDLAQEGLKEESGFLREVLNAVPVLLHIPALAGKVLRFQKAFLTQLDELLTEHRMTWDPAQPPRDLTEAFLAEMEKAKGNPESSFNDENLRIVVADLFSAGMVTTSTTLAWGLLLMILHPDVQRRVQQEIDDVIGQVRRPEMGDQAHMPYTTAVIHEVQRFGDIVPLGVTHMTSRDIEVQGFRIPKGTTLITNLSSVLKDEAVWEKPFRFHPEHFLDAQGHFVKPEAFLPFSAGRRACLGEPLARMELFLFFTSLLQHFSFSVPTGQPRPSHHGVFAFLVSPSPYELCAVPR
Sequence of Vasopressin V2 receptor (Homo sapiens) (P30518 whole entry): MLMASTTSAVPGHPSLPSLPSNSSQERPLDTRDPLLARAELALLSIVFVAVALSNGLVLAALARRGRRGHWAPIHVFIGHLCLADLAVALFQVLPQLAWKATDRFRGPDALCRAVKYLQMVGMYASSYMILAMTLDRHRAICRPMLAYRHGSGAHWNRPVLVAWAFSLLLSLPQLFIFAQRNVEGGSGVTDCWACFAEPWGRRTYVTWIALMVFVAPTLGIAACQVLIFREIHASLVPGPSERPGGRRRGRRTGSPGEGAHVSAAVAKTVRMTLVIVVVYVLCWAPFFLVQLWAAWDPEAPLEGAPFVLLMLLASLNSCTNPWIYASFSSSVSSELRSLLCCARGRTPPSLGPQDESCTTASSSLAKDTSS

COc1ccc2c(N[C@@H](C)Cc3cc(C)[nH]n3)ncnc2c1OC
21 nM: concentration at 0.5 h [2]
4540: Ratio IC50 [26]
8 nM: concentration at 2 h [28]
626: Ratio IC50 [32]
> 142 nM: IC50 [11]
4 nM: Drug uptake(free) [14]
10: Ratio IC50 [22]
0.13: Ratio [10]
< 50%: inhibition [1] | inhibition [3] | inhibition [4] | inhibition [5] | inhibition [6] | inhibition [7] | inhibition [8] | inhibition [9] | inhibition [12] | inhibition at 10 µM [13] | inhibition [15] | inhibition [16] | inhibition [17] | inhibition [18] | inhibition [19] | inhibition [20] | inhibition [21] | inhibition [23] | inhibition [27] | inhibition [29] | inhibition [30] | inhibition at 10 µM [31] | inhibition at 10 µM [33] | inhibition [34] | inhibition [35] | inhibition [36] | inhibition [37]
0.2: Ratio [25]
3740: Ratio IC50 [24]
